Measurements: ChEMBL document CHEMBL1133586, “The cyclohexene ring system as a furanose mimic: synthesis and antiviral activity of both enantiomers of cyclohexenylguanine” (2000)
Values after ≈ are worked out from the molar mass of the structure shown. Values joined by “and” are separate entries in the source; they are usually repeats but may differ in a detail not shown here. Equal values may be shown once.

Columns and labels:
[1] = Minimum inhibitory concentration was determined against HSV-1 (KOS) in E6SM cell culture; assay type: functional, herpes simplex virus
Method in brief: (§1)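 Confluent E6SM cultures in microtiter trays were infected with 100 CCID50 of virus. After 1 h adsorption, residual virus was removed and cultures were incubated with varying compound concentrations. Cytopathicity was read once virus controls reached completion. The value is the concentration reducing virus-induced cytopathogenicity by 50%, as the mean of two independent determinations.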

Vero = assay: Cytotoxicity concentration required to microscopically detectable alteration of cell morphology in Vero; assay type: functional, Chlorocebus sabaeus
Method in brief: (§2)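 Cytotoxicity was scored as the minimum concentration giving a microscopically detectable change in normal cell morphology of E6SM, HeLa or Vero cell cultures.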

[2] = Minimum inhibitory concentration was determined against HSV-1 (TK-KOS ACV) in E6SM cell culture; assay type: functional, herpes simplex virus; conditions: Human alphaherpesvirus 1; method in brief: as §1
Cytomegalovirus [3] = assay: Minimum inhibitory concentration was determined against CMV(AD169) in E6SM cell culture; assay type: functional; conditions: Human betaherpesvirus 5; method in brief: as §1
[4] = Minimum inhibitory concentration was determined against HSV-2 (Lyons) in E6SM cell culture; assay type: functional, herpes simplex virus; method in brief: as §1
Human alphaherpesvirus 1 [5] = assay: Minimum inhibitory concentration was determined against HSV-1 (G) in E6SM cell culture; assay type: functional, herpes simplex virus; method in brief: as §1
E6SM = assay: Cytotoxicity concentration required to microscopically detectable alteration of cell morphology in E6SM; assay type: functional, Homo sapiens; method in brief: as §2
Human alphaherpesvirus 1 [6] = assay: Minimum inhibitory concentration was determined against HSV-1 (F) in E6SM cell culture; assay type: functional, herpes simplex virus; method in brief: as §1
[7] = (§3) Minimum inhibitory concentration was determined against HSV-1 (McIntyre) in E6SM cell culture; assay type: functional, herpes simplex virus; conditions: Human alphaherpesvirus 1; method in brief: as §1
Human alphaherpesvirus 1 [8] = assay: Minimum inhibitory concentration was determined against HSV-1 (TK-/TK+VMW1837) in E6SM cell culture
[9] = Minimum inhibitory concentration was determined against HSV-2 (196) in E6SM cell culture; assay type: functional, herpes simplex virus; method in brief: as §1
Cytomegalovirus [10] = assay: Minimum inhibitory concentration was determined against CMV(Davis) in E6SM cell culture; assay type: functional; conditions: Human betaherpesvirus 5; method in brief: as §1
HEL [11] = assay: Cytotoxicity concentration required to microscopically detectable alteration of cell morphology HEL; assay type: functional, Homo sapiens
Human alphaherpesvirus 3 [12] = assay: (§4) Minimum inhibitory concentration was determined against VZV (TK-YS/R) in HEL cells
Human alphaherpesvirus 2 = assay: Minimum inhibitory concentration was determined against HSV-2 (G) in E6SM cell culture
Human alphaherpesvirus 3 [13] = assay: (§5) Minimum inhibitory concentration was determined against VZV (OKA) in HEL cells
[14] = (§6) Minimum inhibitory concentration was determined against VZV (YS) in HEL cells
[15] = Minimum inhibitory concentration was determined against HSV-1 (TK-/TK+VMW1837) in E6SM cell culture; assay type: functional, herpes simplex virus; method in brief: as §1
Human alphaherpesvirus 3 [16] = assay: (§7) Minimum inhibitory concentration was determined against VZV (TK-07/1) in HEL cells
HEL [17] = assay: Cytotoxicity concentration required to reduce cell growth by 50% in HEL; assay type: functional, Homo sapiens
Method in brief: (§8)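 In HEL cells, cytotoxicity was measured as inhibition of normal cell growth, and the value is the concentration reducing cell growth by 50%.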

[18] = Selectivity index was determined against VZV (OKA) in HEL cells; assay type: functional
Human alphaherpesvirus 3 [19] = assay: as §7; assay type: functional
Method in brief: (§9)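 HEL cell cultures were infected with 20 PFU of virus and incubated with varying compound concentrations. The value is the concentration reducing virus plaque formation by 50%, as the mean of two independent determinations.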

[20] = Selectivity index was determined in HSV-1 (KOS) in E6SM cell culture; assay type: functional
[21] = Selectivity index was determined against HSV-2 (Lyons) in E6SM cell culture; assay type: functional
Human alphaherpesvirus 3 [22] = assay: as §4; assay type: functional; method in brief: as §9
[23] = Selectivity index was determined against HSV-1 (F) in E6SM cell culture; assay type: functional
[24] = Selectivity index was determined against CMV (AD 169) in HEL cells; assay type: functional
Human alphaherpesvirus 3 [25] = assay: as §5; assay type: functional; method in brief: as §9
Cytomegalovirus [26] = assay: Minimum inhibitory concentration was determined in CMV (AD169) in HEL cell; assay type: functional; conditions: Human betaherpesvirus 5; method in brief: as §9
[27] = Selectivity index was determined against HSV-1 (TK-/TK+VMW1837) in E6SM cell culture; assay type: functional
Cytomegalovirus [28] = assay: Minimum inhibitory concentration was determined against CMV (Davis) in HEL cell; assay type: functional; conditions: Human betaherpesvirus 5; method in brief: as §9
Human alphaherpesvirus 3 [29] = assay: as §6; assay type: functional; method in brief: as §9
[30] = Selectivity index was determined against CMV (Davis) in HEL cells; assay type: functional
[31] = Selectivity index was determined against VZV (TK-YS/R) in HEL cells; assay type: functional
[32] = Selectivity index was determined againstHSV-2 (196) in E6SM cell culture; assay type: functional
[33] = Selectivity index was determined against VZV (YS) in HEL cells; assay type: functional
Human alphaherpesvirus 1 [34] = assay: as §3; assay type: functional, herpes simplex virus; method in brief: as §1
[35] = Minimum inhibitory concentration was determined against HSV-2 (G) in E6SM cell culture; assay type: functional, herpes simplex virus; method in brief: as §1
Cytomegalovirus [36] = assay: Minimum inhibitory concentration was determined in CMV (Davis) in HEL cell; assay type: functional; conditions: Human betaherpesvirus 5; method in brief: as §9
HEL [37] = assay: Cytotoxicity concentration required to inhibit the cell growth by 50% in HEL; assay type: functional, Homo sapiens; method in brief: as §8
Human alphaherpesvirus 3 [38] = assay: as §4; assay type: functional; method in brief: as §9; remark: listed apart in the source
HeLa = assay: Cytotoxicity concentration required to microscopically detectable alteration of cell morphology in HeLa; assay type: functional, Homo sapiens; method in brief: as §2
Cytomegalovirus [39] = assay: Minimum inhibitory concentration was determined against CMV (AD 169) in HEL cells; assay type: functional; conditions: Human betaherpesvirus 5; method in brief: as §9
[40] = Minimum inhibitory concentration was determined against HSV-2 (G) in E6SM cell culture; conditions: Human alphaherpesvirus 2
[41] = Human alphaherpesvirus 1, read-out: MIC
[42] = Human alphaherpesvirus 3, read-out: MIC

Nc1nc2c(ncn2COC(CO)CO)c(=O)[nH]1 [GANCICLOVIR]
MIC [1, 41]: 0.001 µg/mL (≈ 0.00392 µM) | Cytotoxicity (Vero): > 100 µg/mL | MIC [2]: 0.48 µg/mL (≈ 1.88 µM) | MIC (Cytomegalovirus [3]): 0.6 µg/mL (≈ 2.35 µM) | MIC [4]: 0.001 µg/mL (≈ 0.00392 µM) | MIC (Human alphaherpesvirus 1 [5]): 0.002 µg/mL (≈ 0.00784 µM) | Cytotoxicity (E6SM): > 50 µg/mL | MIC (Human alphaherpesvirus 1 [6]; [41]): 0.001 µg/mL (≈ 0.00392 µM) | MIC [7]: 0.001 µg/mL (≈ 0.00392 µM) | MIC (Human alphaherpesvirus 1 [8]): 0.01 µg/mL (≈ 0.0392 µM) | MIC ([9]; Human alphaherpesvirus 2): 0.001 µg/mL (≈ 0.00392 µM) | MIC (Cytomegalovirus [10]): 0.8 µg/mL (≈ 3.13 µM) | Cytotoxicity (HEL [11]): > 50 µg/mL

Nc1nc2c(ncn2COCCO)c(=O)[nH]1 [ACYCLOVIR]
MIC [1, 41]: 0.01 µg/mL (≈ 0.0444 µM) | Cytotoxicity (Vero): > 400 µg/mL | MIC [2]: 9.6 µg/mL (≈ 42.6 µM) | MIC [4]: 0.02 µg/mL (≈ 0.0888 µM) | Cytotoxicity (E6SM): > 50 µg/mL | MIC (Human alphaherpesvirus 3 [12]): 28 µg/mL (≈ 124 µM) | MIC (Human alphaherpesvirus 1 [6]; [41]): 0.003 µg/mL (≈ 0.0133 µM) | MIC (Human alphaherpesvirus 2): 0.02 µg/mL (≈ 0.0888 µM) | MIC (Human alphaherpesvirus 3 [13]): 0.8 µg/mL (≈ 3.55 µM) | MIC [14]: 1.1 µg/mL (≈ 4.88 µM) | MIC [7]: 0.005 µg/mL (≈ 0.0222 µM) | MIC ([9]; Human alphaherpesvirus 2): 0.02 µg/mL (≈ 0.0888 µM) | MIC ([15]; Human alphaherpesvirus 1): 0.07 µg/mL (≈ 0.311 µM) | MIC (Human alphaherpesvirus 3 [16]): 13 µg/mL (≈ 57.7 µM)

Nc1nc(O)c2ncn(C3C=CC(CO)C(O)C3)c2n1 (stereo not drawn)
Cytotoxicity (HEL [17]): > 20 µg/mL | Selectivity index [18]: >10 and >30 | MIC [1]: 0.002 µg/mL (≈ 0.00721 µM) | MIC [1, 41]: 0.003 µg/mL (≈ 0.0108 µM) | MIC (Human alphaherpesvirus 3 [19]): 5.8 µg/mL and 2.1 µg/mL | Selectivity index [20]: > 5000 | Selectivity index [21]: >2.2 and >5 | MIC (Human alphaherpesvirus 3 [22]): 2.8 µg/mL (≈ 10.1 µM) | Selectivity index [23]: >5 and >2 | Selectivity index [24]: >13 and >30 | MIC (Human alphaherpesvirus 3 [25]): 1.9 µg/mL and 0.64 µg/mL | MIC (Cytomegalovirus [26]): 0.6 µg/mL (≈ 2.16 µM) | MIC [4]: 0.07 µg/mL (≈ 0.252 µM) | Selectivity index [27]: >1.6 and >4 | MIC (Cytomegalovirus [28]): 1.7 µg/mL (≈ 6.13 µM) | MIC (Human alphaherpesvirus 3 [29]): 1.2 µg/mL and 0.49 µg/mL | Selectivity index [30]: >12 and >25 | Selectivity index [31]: >3 and >7 | Selectivity index [32]: > 160 | Selectivity index [33]: >16 and >40 | MIC (Human alphaherpesvirus 1 [6]): 0.002 µg/mL (≈ 0.00721 µM) | MIC (Human alphaherpesvirus 1 [6]; [41]): 0.003 µg/mL (≈ 0.0108 µM) | MIC (Human alphaherpesvirus 1 [34]): 0.004 µg/mL (≈ 0.0144 µM) | MIC (Human alphaherpesvirus 1 [34]; [41]): 0.004 µg/mL (≈ 0.0144 µM) | MIC [35]: 0.05 µg/mL (≈ 0.18 µM) | MIC [35, 41]: 0.07 µg/mL (≈ 0.252 µM) | MIC (Cytomegalovirus [36]): 0.8 µg/mL (≈ 2.89 µM) | Cytotoxicity (HEL [37]): > 20 µg/mL | MIC [9]: 0.07 µg/mL (≈ 0.252 µM) | MIC [9, 41]: 0.1 µg/mL (≈ 0.361 µM) | MIC [15]: 0.01 µg/mL (≈ 0.0361 µM) | MIC [15, 41]: 0.01 µg/mL (≈ 0.0361 µM) | MIC (Human alphaherpesvirus 3 [38]): 6.8 µg/mL (≈ 24.5 µM) | Cytotoxicity (HeLa): 400 µg/mL | MIC (Cytomegalovirus [39]): 1.5 µg/mL (≈ 5.41 µM)

Nc1ccn(C[C@@H](CO)OCP(=O)(O)O)c(=O)n1.O.O [CIDOFOVIR]
MIC (Cytomegalovirus [3]): 0.08 µg/mL | Cytotoxicity (E6SM): > 50 µg/mL | MIC (Cytomegalovirus [10]): 0.2 µg/mL | Cytotoxicity (HEL [11]): > 50 µg/mL

O=c1[nH]c(=O)n([C@H]2C[C@H](O)[C@@H](CO)O2)cc1/C=C/Br [BRIVUDINE]
Cytotoxicity (HEL [17]): > 50 µg/mL | MIC [1, 41]: 0.001 µg/mL (≈ 0.003 µM) | MIC (Human alphaherpesvirus 3 [19]; [42]): > 20 µg/mL | Cytotoxicity (Vero): > 400 µg/mL | MIC (Human alphaherpesvirus 3 [22]): > 50 µg/mL | MIC (Human alphaherpesvirus 3 [25]; [42]): 0.003 µg/mL (≈ 0.00901 µM) | MIC [2]: > 80 µg/mL | MIC [4]: > 80 µg/mL | MIC (Human alphaherpesvirus 3 [29]; [42]): 0.03 µg/mL (≈ 0.0901 µM) | Cytotoxicity (E6SM): > 400 µg/mL | MIC (Human alphaherpesvirus 1 [6]; [41]): 0.001 µg/mL (≈ 0.003 µM) | MIC (Human alphaherpesvirus 1 [34]; [41]): 0.001 µg/mL (≈ 0.003 µM) | MIC [9, 41]: > 80 µg/mL | MIC [15, 41]: > 80 µg/mL | Cytotoxicity (HEL [11]): > 200 µg/mL | Cytotoxicity (HeLa): > 400 µg/mL | MIC [40]: > 80 µg/mL
